Data: paper PMC9044198 (RSC Advances, 2021)
“Also recorded” adds a separate entry of the source. Read-outs that look alike come from different tables or passages of the source.

Key:
[1] = target: α-glucosidase (Saccharomyces cerevisiae, EC 3.2.1.20) (Saccharomyces cerevisiae, UniProt P53341); experiment: Assay of α-glucosidase inhibitory activity; format: biochemical; conditions: for inhibitory effect on α-glucosidase (in words): 1-deoxynojirimycin as control
[2] = target: T1, α-glucosidase (Saccharomyces cerevisiae, UniProt P53341); conditions: reported in the literature; cited from earlier work
[3] = target: T1, α-glucosidase; experiment: Inhibitory kinetic analysis; format: biochemical
[4] = target: T1, α-glucosidase; experiment: Fluorescence quenching and UV-Vis absorption spectra of α-glucosidase; format: binding; conditions: Stern–Volmer analysis and UV-Vis absorption spectra at 298 K
How it was run: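 Tryptophan fluorescence was excited at 280 nm and emission recorded at 300–500 nm. Test compound (0–8.0 × 10−5 mol L−1) was added to α-glucosidase (1 U mL−1) and incubated 30 s at 298 K before reading. Data were fitted to the Stern–Volmer equation F0/F = 1 + Kqτ0[Q], with τ0 = 6.2 ns. The same method was run at 273, 298 and 310 K for thermodynamic parameters. UV-Vis spectra (200–600 nm) were taken of enzyme (1.0 × 10−5 mol L−1) with compound at 0–9.0 × 10−5 mol L−1.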

α-glucosidase (Saccharomyces cerevisiae, EC 3.2.1.20), sequence (P53341 whole entry): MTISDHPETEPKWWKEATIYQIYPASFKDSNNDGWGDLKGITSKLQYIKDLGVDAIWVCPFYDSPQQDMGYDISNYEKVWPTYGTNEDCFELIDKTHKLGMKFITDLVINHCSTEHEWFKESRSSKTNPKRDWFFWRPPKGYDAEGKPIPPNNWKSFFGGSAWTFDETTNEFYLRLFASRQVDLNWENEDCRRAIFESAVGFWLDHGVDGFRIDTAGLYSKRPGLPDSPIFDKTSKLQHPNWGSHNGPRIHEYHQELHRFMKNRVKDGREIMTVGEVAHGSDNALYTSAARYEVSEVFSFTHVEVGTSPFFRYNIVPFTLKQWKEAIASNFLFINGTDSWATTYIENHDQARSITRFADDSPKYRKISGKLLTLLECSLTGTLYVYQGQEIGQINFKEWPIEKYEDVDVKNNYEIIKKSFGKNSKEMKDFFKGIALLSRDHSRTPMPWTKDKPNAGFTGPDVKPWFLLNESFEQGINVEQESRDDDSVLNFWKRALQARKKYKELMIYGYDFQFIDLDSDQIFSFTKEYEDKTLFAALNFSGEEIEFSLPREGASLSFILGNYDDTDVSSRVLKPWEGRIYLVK
T1 sequence (P53341 whole entry): as above

## O=c1cc(-c2ccccc2)oc2cc(OCCCCCN3C[C@H](O)[C@@H](O)[C@H](O)[C@H]3CO)cc(O)c12 [compound 4, 5-Hydroxy-2-phenyl-7-((5-((2R,3R,4R,5S)-3,4,5-trihydroxy-2-(hydroxymeth-yl)-piperidin-1-yl)pentyl)oxy)-4H-chromen-4-one]
[1]
  IC50: > 100 µM

## OC[C@H]1NC[C@H](O)[C@@H](O)[C@@H]1O [1-Deoxynojirimycin]
[2]
  reversibility of α-glucosidase inhibition: reversibly inhibit

## O=c1cc(-c2ccccc2)oc2cc(OCCCCCCCCN3C[C@H](O)[C@@H](O)[C@H](O)[C@H]3CO)cc(O)c12 [compound 5, 5-Hydroxy-2-phenyl-7-((8-((2R,3R,4R,5S)-3,4,5-trihydroxy-2-(hydroxymeth-yl)-piperidin-1-yl)octyl)oxy)-4H-chromen-4-one]
[1]
  IC50: 5.56 ± 0.24 µM
  inhibitory effect on α-glucosidase (in words): superior inhibition effects compared to 1-deoxynojirimycin

## O=c1cc(-c2ccccc2)oc2cc(OCCCCCCCCCCCN3C[C@H](O)[C@@H](O)[C@H](O)[C@H]3CO)cc(O)c12 [compound 6, 5-Hydroxy-2-phenyl-7-((11-((2R,3R,4R,5S)-3,4,5-trihydroxy-2-(hydroxymethyl)-piperidin-1-yl)undecyl)oxy)-4H-chromen-4-one]
[3]
  Ki: 210 nM
[3]; 0.0, 0.5, 1.0 μM of compound, varying enzyme concentration
  reversibility of α-glucosidase inhibition: reversible
[3]; Lineweaver–Burk plot
  inhibition type: mixed competitive; also recorded: mixed-type inhibitor; also recorded: mixed competition type
[1]
  IC50: 0.51 ± 0.02 µM
  inhibitory effect on α-glucosidase (in words): superior inhibition effects compared to 1-deoxynojirimycin
[1]; ratio of IC50 values
  α-glucosidase inhibitory activity, fold higher than 1-deoxynojirimycin: up to 16 fold
[4]
  fluorescence quenching mechanism: static fluorescence quenching
